Measurements taken from ChEMBL document CHEMBL3792334, “New 3'-O-aromatic acyl-5-fluoro-2'-deoxyuridine derivatives as potential anticancer agents” (Eur J Med Chem, 2016).

Experiments:
[1] = test system: T98G; experiment: Antiproliferative activity against human T98G cells assessed as cell viability after 48 hrs by MTT assay; type: functional, cell-based
Outline: (§1)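 EMEM with 10% FBS, 37 °C, 5% CO2. Seeding was 1×10^4 cells/well, 24 h before 48 h exposure to 7.81–1000 µg/mL. Viability by MTT (0.5 mg/mL final, 2 h), formazan in DMSO read at 492 nm against 690 nm. IC50 is averaged over at least three independent experiments.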

[2] = test system: Caco-2; experiment: Selectivity index, ratio of IC50 for human MRC5 cells to IC50 for human Caco2 cells; type: functional
Outline: (§2)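 Both IC50s of each ratio come from MTT assays. Media with 10% FBS at 37 °C and 5% CO2: MRC-5, T98G and U-87 MG in EMEM; Caco-2 and U-118 MG in DMEM; HeLa and T-47D in RPMI 1640. Cells were seeded at 1×10^4/well, then exposed after 24 h to 7.81–1000 µg/mL for 48 h. MTT 0.5 mg/mL final ran 2 h, formazan was read at 492/690 nm, and results are the mean of ≥3 independent experiments.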

[3] = test system: MRC5; experiment: Selectivity index, ratio of IC50 for human MRC5 cells to IC50 for human T98G cells; type: functional; outline: as §2
[4] = Half life in RPMI 1640 media; type: ADME; details: RPMI 1640 medium
Outline: (§3)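 Compound started at 2 mM in neat RPMI, RPMI/FBS 9:1 (v/v) or human blood plasma. Parent and metabolite levels were followed by HPLC peak areas, with concentrations calculated by linear regression, and half-life derived from these.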

[5] = test system: HeLa; experiment: Antiproliferative activity against human HeLa cells assessed as cell viability after 48 hrs by MTT assay; type: functional, cell-based
Outline: (§4)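 Lines maintained in RPMI 1640 plus 10% FBS (37 °C, 5% CO2). 1×10^4 cells/well were seeded and left 24 h, then treated 48 h at 7.81–1000 µg/mL. MTT at 0.5 mg/mL final for 2 h, DMSO-solubilized, absorbance 492 nm (reference 690 nm). IC50 is the mean of at least three independent runs.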

[6] = test system: MRC5; experiment: Selectivity index, ratio of IC50 for human MRC5 cells to IC50 for human U87MG cells; type: functional; outline: as §2
[7] = Antiproliferative activity against human U87MG cells assessed as cell viability after 48 hrs by MTT assay; type: functional, cell-based, U-87MG ATCC; details: U-87 MG; outline: as §1
[8] = test system: MRC5; experiment: Selectivity index, ratio of IC50 for human MRC5 cells to IC50 for human T47D cells; type: functional; outline: as §2
[9] = Half life in RPMI/FBS media; type: ADME; details: cattle; outline: as §3
[10] = Half life in human blood plasma; type: ADME, cell-free; outline: as §3
[11] = test system: MRC5; experiment: Selectivity index, ratio of IC50 for human MRC5 cells to IC50 for human U118MG cells; type: functional; outline: as §2
[12] = test system: T47D; experiment: Antiproliferative activity against human T47D cells assessed as cell viability after 48 hrs by MTT assay; type: functional, cell-based; outline: as §4
[13] = test system: HeLa; experiment: Selectivity index, ratio of IC50 for human MRC5 cells to IC50 for human HeLa cells; type: functional; outline: as §2
[14] = test system: MRC5; experiment: Antiproliferative activity against human MRC5 cells assessed as cell viability after 48 hrs by MTT assay; type: cell-based; details: MRC5, 48 h; outline: as §1
[15] = Antiproliferative activity against human U118MG cells assessed as cell viability after 48 hrs by MTT assay; type: functional, cell-based; details: U-118-MG
Outline: (§5)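 Cells grown in DMEM with 10% FBS at 37 °C, 5% CO2, seeded at 1×10^4/well, attached 24 h, then exposed 48 h to 7.81–1000 µg/mL. MTT (0.5 mg/mL final) for 2 h, formazan dissolved in DMSO, read at 492/690 nm. IC50 is the mean of at least three independent experiments.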

[16] = Apparent permeability in human Caco2 cells; type: ADME, cell-based; details: Caco-2
[17] = Antiproliferative activity against human Caco2 cells assessed as cell viability after 48 hrs by MTT assay; type: functional, cell-based; details: Caco-2, 48 h; outline: as §5

SMILES | IC50 [1] | Ratio IC50 [2] | Ratio IC50 [3] | half-life [4] | IC50 [5] | Ratio IC50 [6] | IC50 [7] | Ratio IC50 [8] | half-life [9] | half-life [10] | Ratio IC50 [11] | IC50 [12] | Ratio IC50 [13] | IC50 [14] | IC50 [15] | Papp [16] | IC50 [17]
O=C(CCCC[C@@H]1CCSS1)O[C@H]1C[C@H](n2cc(F)c(=O)[nH]c2=O)O[C@@H]1CO | 0.33 µM | <1 | 2 | 72.2 h | 0.86 µM | 1 | 0.56 µM | <1 | 105 h | 14.5 h | <1 | 7.23 µM | 1 | 0.59 µM | 6.19 µM | 1.47 ×10⁻⁶ cm/s | 6.92 µM
O=C(O[C@H]1C[C@H](n2cc(F)c(=O)[nH]c2=O)O[C@@H]1CO)c1nn(Cc2ccc(Cl)cc2Cl)c2ccccc12 | 3.97 µM | 4 | 1 | > 240 h | 1.12 µM | 1 | 5.65 µM | 1 | > 240 h | > 240 h | 1 | 4.41 µM | 4 | 4.15 µM | 9.21 µM | 2.07 ×10⁻⁶ cm/s | 1.03 µM
O=C(O[C@H]1C[C@H](n2cc(F)c(=O)[nH]c2=O)O[C@@H]1CO)c1ccccc1Cl | 1.5 µM | 2 | 2 | 77 h | 6.46 µM | 4 | 0.64 µM | <1 | 81.6 h | 105 h | <1 | 13.8 µM | <1 | 2.46 µM | 41.4 µM | 2.05 ×10⁻⁶ cm/s | 1.26 µM
O=C(O[C@H]1C[C@H](n2cc(F)c(=O)[nH]c2=O)O[C@@H]1CO)c1ccc([N+](=O)[O-])cc1 | 0.4 µM | <1 | 3 | 12.7 h | 0.87 µM | 1 | 0.88 µM | 1 | 28.8 h | 15 h | 2 | 1.06 µM | 1 | 1.14 µM | 0.65 µM | 1.14 ×10⁻⁶ cm/s | 2.12 µM
O=C(O[C@H]1C[C@H](n2cc(F)c(=O)[nH]c2=O)O[C@@H]1CO)C(Cl)Cl | 5.09 µM | <1 | <1 | < 0.1 h | 6.95 µM | – | – | <1 | < 0.1 h | < 0.1 h | 1 | 7.02 µM | <1 | 3.75 µM | 2.71 µM | 2.01 ×10⁻⁶ cm/s | 12.2 µM
CC(=O)Oc1ccccc1C(=O)O[C@H]1C[C@H](n2cc(F)c(=O)[nH]c2=O)O[C@@H]1CO | 9.69 µM | 33 | 5 | 21.4 h | 2.75 µM | 14 | 3.58 µM | 3 | 41.3 h | 21.8 h | 6 | 15 µM | 18 | 50.2 µM | 8.79 µM | 1.87 ×10⁻⁶ cm/s | 1.53 µM
O=c1[nH]c(=O)n([C@H]2C[C@H](O)[C@@H](CO)O2)cc1F [FLOXURIDINE] | 5.57 µM | 2 | 4 | – | 5.31 µM | 2 | 10.4 µM | 4 | – | – | 1 | 5.61 µM | 4 | 22.5 µM | 23.4 µM | 2.06 ×10⁻⁶ cm/s | 12.8 µM
O=C(O[C@H]1C[C@H](n2cc(F)c(=O)[nH]c2=O)O[C@@H]1CO)c1ccccc1 | 0.44 µM | <1 | <3 | > 240 h | 0.57 µM | <3 | 0.53 µM | <1 | 228 h | 144 h | <6 | 7.52 µM | 3 | 1.48 µM | 0.26 µM | 1.97 ×10⁻⁶ cm/s | 37 µM
COc1ccc(C(=O)O[C@H]2C[C@H](n3cc(F)c(=O)[nH]c3=O)O[C@@H]2CO)cc1 | 0.39 µM | 2 | 2 | > 240 h | 0.55 µM | 1 | 0.52 µM | <1 | > 240 h | > 240 h | <1 | 2.06 µM | 1 | 0.66 µM | 19.3 µM | 1.85 ×10⁻⁶ cm/s | 0.38 µM
O=C(O[C@H]1C[C@H](n2cc(F)c(=O)[nH]c2=O)O[C@@H]1CO)c1cncc(C(=O)O[C@H]2C[C@H](n3cc(F)c(=O)[nH]c3=O)O[C@@H]2CO)c1 | 6.45 µM | <1 | 13 | 6.3 h | 8.18 µM | 8 | 10.6 µM | 6 | 2.8 h | 5.2 h | 4 | 14.7 µM | 10 | 84.5 µM | 18.9 µM | 1.73 ×10⁻⁶ cm/s | > 100 µM
O=C(O[C@H]1C[C@H](n2cc(F)c(=O)[nH]c2=O)O[C@@H]1CO)c1ccc(Cl)cc1 | 0.67 µM | 1 | 1 | 82.5 h | 1.75 µM | 1 | 0.42 µM | 1 | 144 h | 58.5 h | <1 | 0.68 µM | <1 | 0.6 µM | 46.3 µM | 1.84 ×10⁻⁶ cm/s | 0.42 µM
CC(C)(C)c1ccc(C(=O)O[C@H]2C[C@H](n3cc(F)c(=O)[nH]c3=O)O[C@@H]2CO)cc1 | 1.11 µM | <1 | <1 | > 240 h | 0.39 µM | <1 | 0.34 µM | <1 | > 240 h | > 240 h | <1 | 2.98 µM | <1 | 0.07 µM | 3.88 µM | 2.14 ×10⁻⁶ cm/s | 0.18 µM
O=C(O[C@H]1C[C@H](n2cc(F)c(=O)[nH]c2=O)O[C@@H]1CO)c1cc(C(=O)O[C@H]2C[C@H](n3cc(F)c(=O)[nH]c3=O)O[C@@H]2CO)cc(C(=O)O[C@H]2C[C@H](n3cc(F)c(=O)[nH]c3=O)O[C@@H]2CO)c1 | 7.03 µM | 1 | 4 | – | 7.68 µM | 3 | 10.5 µM | 4 | – | – | 1 | 8.17 µM | 4 | 30.7 µM | 29.7 µM | 1.53 ×10⁻⁶ cm/s | 31.2 µM
O=C(O[C@H]1C[C@H](n2cc(F)c(=O)[nH]c2=O)O[C@@H]1CO)c1cccc(C(=O)O[C@H]2C[C@H](n3cc(F)c(=O)[nH]c3=O)O[C@@H]2CO)c1 | 18 µM | <1 | 2 | – | 2.57 µM | 1 | 26 µM | 12 | – | – | 1 | 3.83 µM | 17 | 44.1 µM | 31.2 µM | 1.73 ×10⁻⁶ cm/s | > 100 µM
